The test system of assay [1] is Mus musculus. Put plainly: Compound was evaluated in vivo for antileukemic activity by calculating Percent increase in life span at dose of 8 mg/kg. It is filed as functional. The procedure, abridged:
(§1)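 NCI protocols. CD2F1 mice were implanted ip with 10⁶ lymphocytic leukemia P388 cells 24 h before treatment. Drug was given ip daily on days 1–5, or as a single day-1 dose where footnoted. The read-out was percent increase in lifespan.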

For assay [2], the system named is L1210. Put plainly: Concentration that inhibits proliferation of cultured lymphoid leukemia L1210 cells to 50% control growth during 48 h. Conditions: Mus musculus, L1210, 48 h. It is filed as functional, cell-based. The essentials:
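L1210 lymphoid leukemia cells in culture, exposed to agent for 48 h. Proliferation is measured against untreated control growth. Value is the nanomolar concentration holding growth to 50% of control.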

For assay [3], the system named is L1210. Put plainly: Concentration that causes a mitotic index (number of cells in mitosis divided by total cells) of 0.5 for cultured lymphoid leukemia L1210 cells during an exposure period of 12 h. It is filed as functional, Mus musculus. The essentials:
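Mouse lymphoid leukemia L1210 cells in culture, exposed to agent for 12 h. Mitotic index is cells in mitosis over total cells. Value is the nanomolar concentration giving an index of 0.5.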

The subject of assay [4] is Mus musculus. Briefly: Compound was evaluated in vivo for antileukemic activity by calculating Percent increase in life span at dose of 70 mg/kg. The format is functional. The procedure, abridged:
as §1

Assay [5] concerns Mus musculus. Put plainly: Compound was evaluated in vivo for antileukemic activity by calculating Percent increase in life span at dose of 1 mg/kg. The format is functional. The procedure, abridged:
as §1

For assay [6], the system named is Mus musculus. Briefly: Compound was evaluated in vivo for antileukemic activity by calculating Percent increase in life span at dose of 2 mg/kg. The format is functional. The essentials:
as §1

Assay [7] concerns Mus musculus. Briefly: Compound was evaluated in vivo for antileukemic activity by calculating Percent increase in life span at dose of 30 mg/kg. The format is functional. The essentials: as §1
The test system of assay [8] is Mus musculus. Briefly: Compound was evaluated in vivo for antileukemic activity by calculating Percent increase in life span at dose of 0.5 mg/kg. The format is functional. The essentials: as §1
The test system of assay [9] is Mus musculus. Put plainly: Compound was evaluated in vivo for antileukemic activity by calculating Percent increase in life span at dose of 200 mg/kg. It is filed as functional. The essentials:
as §1

Assay [10] relates to Mus musculus. Put plainly: Compound was evaluated in vivo for antileukemic activity by calculating Percent increase in life span at dose of 75 mg/kg. It is filed as functional. The procedure, abridged: as §1
Assay [11] has as its system Mus musculus. Put plainly: Compound was evaluated in vivo for antileukemic activity by calculating Percent increase in life span at dose of 24 mg/kg. The format is functional. The procedure, abridged: as §1

The values below come from ChEMBL document CHEMBL1125562, “Antimitotic agents: ring analogues and derivatives of ethyl [(S)-5-amino-1,2-dihydro-2-methyl-3-phenylpyrido[3,4-b]pyrazin-7-yl]carbamate” (J Med Chem, 1992).

Usually ILS stands for the gain in survival time of treated over control animals, in per cent. Broadly, the IC50 is the concentration needed to halve the response being measured. Higher therefore signals lower potency. In the case of `CCOC(=O)Nc1cc2c(c(N)n1)N=C(c1ccccc1)CCN2`, the ILS at 8 mg/kg in the assay with Mus musculus [1] was 35%. The IC50 with L1210 [2] is 3.7 nM.

`CCOC(=O)Nc1cc2c(c(O)n1)N=C(c1ccccc1)C(C)N2` (stereo not given) showed an MI0.5 with L1210 [3] of 1800 nM. Besides, half-maximal inhibition with L1210 [2] (IC50) required 4400 nM.

Compound `CCOC(=O)Nc1cc2c(cn1)NC(c1ccccc1)C(C)N2` (stereo not given) came in with an MI0.5 in the assay on L1210 [3] of 161 nM. The increase in life span (ILS) at 70 mg/kg in the assay on Mus musculus [4] was 65%. The same compound returned a concentration for half-maximal inhibition (IC50) in the assay on L1210 [2] of 81 nM.

Consider `CCOC(=O)Nc1cc2c(c(N)n1)N=C(c1ccccc1)C(C)N2` (racemic), for which the MI0.5 in the assay with L1210 [3] was 0.58 nM. In addition, the increase in lifespan (ILS) at 1 mg/kg in the assay with Mus musculus [5] is 71%.

With `CC[C@]1(O)C[C@H]2CN(CCc3c([nH]c4ccccc34)[C@@](C(=O)OC)(c3cc4c(cc3OC)N(C=O)[C@H]3[C@@](O)(C(=O)OC)[C@H](OC(C)=O)[C@]5(CC)C=CCN6CC[C@]43[C@@H]65)C2)C1` [VINCRISTINE], the MI0.5 with L1210 [3] was 11 nM. Besides, in the assay on Mus musculus [6], the ILS at 2 mg/kg is 85%.

Compound `CCOC(=O)Nc1cc2c(c(N)n1)N=C(c1ccccc1)[C@@H](C)N2` yielded an MI0.5 in the assay on L1210 [3] of 27 nM. Further, the ILS at 30 mg/kg in the assay on Mus musculus [7] is 88%.

The compound `COc1cc2c(c(OC)c1OC)-c1ccc(OC)c(=O)cc1[C@@H](NC(C)=O)CC2` [COLCHICINE] had an MI0.5 in the assay with L1210 [3] of 21 nM.

`CCOC(=O)Nc1cc2c(c(N)n1)N=C(c1ccccc1)[C@H](C)N2` [MIVOBULIN] registered an MI0.5 in the assay with L1210 [3] of 0.14 nM. Also, the increase in life span (ILS) at 0.5 mg/kg in the assay with Mus musculus [8] is 64%.

As for `COC(=O)Nc1nc(N)c2c(n1)NC(C)C(c1ccccc1)=N2` (stereo not given), the increase in lifespan (ILS) at 200 mg/kg in the assay on Mus musculus [9] is 0%. In the assay on L1210 [3], this compound returned an MI0.5 of 3000 nM. The same compound had a half-inhibitory concentration (IC50) in the assay with L1210 [2] of 1700 nM.

The compound `CCOC(=O)Nc1cc(N)c2c(n1)NC(C)C(c1ccccc1)=N2` (stereo not given) yielded an MI0.5 with L1210 [3] of 6700 nM. For the same compound, the increase in life span (ILS) at 75 mg/kg with Mus musculus [10] was 0%. This compound also had an IC50 in the assay with L1210 [2] of 3900 nM.

`CCOC(=O)Nc1cc2c(cn1)N=C(c1ccccc1)C(C)N2` (stereo not given) returned an MI0.5 in the assay with L1210 [3] of 21 nM. Further, the increase in life span (ILS) at 24 mg/kg in the assay on Mus musculus [11] is 90%. In the assay on L1210 [2], this compound gave a half-maximal inhibitory concentration (IC50) of 17 nM.
